DENV2 CPE rescue = inhibitors of DENV2 cytopathic effect, primary screen, cell-based, plate reader, single concentration; DENV2-infected cells, cytopathic effect rescue; CPE inhibition, % at 9.99 µM; actives 1.7% (n = 350,000); AID 651640, 2012; in the data active means CPE inhibition above about 20%, passing the limit was not always enough; inconclusive means no clear call, values can overlap the other calls; tested in BHK-21 cells;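 further: 0% = median of neutral control wells and 100% = median of positive control wells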
SIRT5 block = SIRT5 desuccinylase inhibitors, primary screen, biochemical, fluorescence imaging, single point, set 5; NAD-dependent protein deacylase sirtuin-5, mitochondrial (Homo sapiens), Q9NXA8; Purified SirT5, succinyl-peptide AMC, trypsin-coupled fluorescence; actives 1.1% (n = 330,000); inhibition, % at 15 µM; AID 652115, 2013; in the data active means inhibition above about 15%; inconclusive means no clear call, values can overlap the other calls
Target sequence (Q9NXA8 whole entry, looked up): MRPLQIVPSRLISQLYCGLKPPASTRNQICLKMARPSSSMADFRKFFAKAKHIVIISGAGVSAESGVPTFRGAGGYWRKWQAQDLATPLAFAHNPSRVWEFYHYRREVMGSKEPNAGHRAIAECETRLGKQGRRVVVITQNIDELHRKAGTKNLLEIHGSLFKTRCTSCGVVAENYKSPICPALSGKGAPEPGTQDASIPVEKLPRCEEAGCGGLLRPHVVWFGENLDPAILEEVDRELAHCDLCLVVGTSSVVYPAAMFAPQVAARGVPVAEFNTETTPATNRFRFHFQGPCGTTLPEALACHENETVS
E-sel inducer = E-selectin induction in HUVECs, primary screen, imaging, HUVEC, immunofluorescence imaging, single point | normalized: neutral wells 0, TNF-alpha wells 100 | activation, % at 7.58 µM | actives 0.37% (n = 260,000) | AID 686992, 2013;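 active means mean E-selectin-positive cell signal at least 10% of the positive control, reached in at least 60% of replicates, without over 20% cell loss; inconclusive means no rule given, readout overlaps actives, possibly toxicity-flagged; inactive means the rest, including those meeting only one limit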
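Test system: HUVEC; input: 3,000 HUVEC/well; measured by: immunofluorescence imaging; read-out: % PE-positive cells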
* = called active by the depositor; ? = inconclusive; . = no result shown. A selection: hits, their analogues and other compounds. The true share with any hit is near 2.9%.

SMILES	DENV2 CPE rescue	SIRT5 block	E-sel inducer
O=C(Nc1ccc(-n2ccc(C(F)(F)F)n2)cc1)Nc1cccc(Cl)c1	-15	-1	1
COc1cccc(C2Oc3ccccc3C3CC(c4cccs4)=NN32)c1 (configuration not stated)	81*	-2	0
O=C(O)C1Nc2c(C(F)(F)F)ccc(Cl)c2C2C=CCC12 (configuration not stated)	1	-1	.
C[C@@H]1CCCCO[C@H](CN(C)C(=O)c2ccccc2)[C@@H](C)CN([C@H](C)CO)C(=O)c2cc(NC(=O)Nc3ccc(F)cc3)ccc2O1	32*	1	0
COc1ccc(S(=O)(=O)N(C)C[C@@H]2Oc3ncc(/C=C/c4ccccc4)cc3C(=O)N([C@@H](C)CO)C[C@H]2C)cc1	.	.	0
COc1ccc(OC)c(NC(=O)CCCC(=O)NC2CCCCC2)c1	4	1	0
C=CCC[C@@H](CCCCC)OC(=O)/C=C/[C@H](O)[C@@H](O)C[C@H](O)CC=C	3	16*	-7
COc1ccc(NC(=O)Nc2cccc3c2O[C@H](CN(C)Cc2ccc(C(F)(F)F)cc2)[C@@H](C)CN([C@H](C)CO)C3=O)cc1	22*	2	0
Cc1ccc(-c2ccc([C@H]3[C@@H](CO)N4CCCCN(C)C[C@H]34)cc2)cc1	27*	-1	-1
CC(C)[C@H](NC(=O)c1ccco1)C(=O)OCC(=O)N(C)c1ccccc1	.	-4	4
Nc1c(C(=O)Nc2cccc(F)c2)nnn1-c1cccc(C(F)(F)F)c1	6	-1	.
CCCCCCCCN1C(=O)[C@H](CC(=O)NCCCOC)C[C@@]2(C(=O)OC)CCCCC=C12	-8	0	.
COc1ccc(-c2ccc(C)cc2)cc1[C@H]1[C@@H]2C=CCC[C@@]2(C)C(=O)N1Cc1ccccc1	4	.	0
CCC1=C(OC(=O)N(CC)CC)N2C(=O)OC(=NCC(=O)OC)[C@]2(C)[C@H]2C1=CC[C@H]1C(=O)N(C)C(=O)[C@H]12	.	.	0
CC(C)NC(=O)N(C)C[C@H]1Oc2ccc(NC(=O)Cn3cnnn3)cc2CC(=O)N([C@H](C)CO)C[C@@H]1C	1	-15	-7
CN1C(=O)c2cc(NC(=O)Cc3cccs3)ccc2OC[C@@H]2O[C@@H](CC(=O)NCCCN3CCOCC3)CC[C@@H]21	6	-1	1
O=C(C1CCOCC1)N1C[C@@H]2[C@H](c3ccccc31)[C@@H](CO)N2Cc1ccccc1	.	-1	0
COc1ccc(NC(=O)N(C)C[C@H]2Oc3cc(C#CCC(C)C)ccc3S(=O)(=O)N([C@H](C)CO)C[C@H]2C)cc1	-1	25*	0
O=C(Nc1ccccc1O)N1c2ccccc2Sc2ccccc21	3	4	1
CNC(=O)c1c(NC(=O)C2=COCCO2)sc2c1CCCC2	-10	1	1
COc1ccc(C(=O)Nc2ncccc2C)cc1S(=O)(=O)N1CCCc2ccccc21	-3	-3	-2
O=C(Sc1ccccc1)c1cccc(Cn2cc(C(F)(F)F)ccc2=O)c1	9	-4	0
CC(C)c1ccc(NC(=O)CSc2n[nH]c(=O)n2Cc2ccco2)cc1	-3	2	2
COc1ccc(CN(C)C[C@@H]2Oc3ccc(NC(=O)Nc4ccccc4)cc3C(=O)N([C@@H](C)CO)C[C@H]2C)cc1	16	4	0
COc1ccc(S(=O)(=O)Nc2cccc3c2O[C@H](CN(C)C(=O)Nc2c(C)noc2C)[C@H](C)CN([C@@H](C)CO)C3=O)cc1	7	1	63*
SMILES	DENV2 CPE rescue	SIRT5 block	E-sel inducer
CCOc1cc(C(=O)OCC(=O)NC(C)c2ccccc2)ccc1OCC(=O)N1CCOCC1 (configuration not stated)	-7	-7	.
CC(C)N(C(=O)COC(=O)c1cncc(Br)c1)C(C)C	4	2	0
CN(C(=O)c1cccc(NC(=O)Cc2ccc(NC(=O)C3CCN(S(=O)(=O)c4cccc([N+](=O)[O-])c4)CC3)cc2)c1)C1CCCCC1	5	6	0
Cc1nc2c(OCCOc3ccccc3)cccn2c1N(C)C(=O)CCC1CCCC1	1	-1	0
O=C(COC(=O)CNC(=O)c1ccccc1)NC(=O)NC1CCCCC1	-4	23*	1
Cc1cc(NC(=O)CSc2nnc3c4c(C)c(C)sc4ncn23)no1	-3	1	.
CON(C)C(=O)CC(CNC(=O)OC(C)(C)C)c1ccc(Cl)cc1 (configuration not stated)	-9	21*	0
C[C@H](CO)N1C[C@H](C)[C@@H](CN(C)C(=O)c2ccccc2)OCCCC[C@H](C)Oc2ccc(NC(=O)Nc3ccc(F)cc3)cc2C1=O	15	5	0
CN(C)CC(=O)N1[C@H](C#N)[C@H](c2ccc(C#CC3CCCC3)cc2)[C@H]1CO	1	2	0
C/C=C(/C)C(=O)Nc1cccc(C2=NOC3(C2)C[C@H](C(N)=O)N(C(=O)c2ccccc2)C3)c1 (some centres not stated)	15	-3	0
CN(CC(=O)Nc1ccccc1Br)CC(=O)NC(c1ccccc1)c1ccccc1	-2	1	.
CCCCC(O)(c1ccccc1)C(CN1CCOCC1)c1ccccc1 (configuration not stated)	-6	-3	0
O=C(NCC1CCCO1)c1csc(Nc2cccc3ccccc23)n1 (configuration not stated)	7	-2	.
COc1ccc(CCNc2nc3ccccc3n3cnnc23)cc1OC	6	6	0
C[C@@H]1CN([C@@H](C)CO)C(=O)c2cc(NC(=O)Nc3ccc(C(F)(F)F)cc3)ccc2O[C@@H]1CN(C)C(=O)NC1CCCCC1	101*	-1	-12
COc1ccc(S(=O)(=O)N(C)C[C@@H]2OCCCC[C@H](C)Oc3ccc(NS(=O)(=O)c4cccs4)cc3C(=O)N([C@@H](C)CO)C[C@H]2C)cc1	-18	19*	0
CC1=C(n2ccnc2)CCC1=O	.	.	0
COc1ccc(-c2sc3ccc(OC)cc3c2C#CCCO)cc1	.	9	.
C[C@@H]1CN([C@@H](C)CO)C(=O)c2ccccc2-c2ccccc2CO[C@@H]1CN(C)Cc1cccc2c1OCCCO2	.	.	0
CC=Cc1ccc2n(c1=O)C[C@H]1[C@H](CO)[C@@H](C(=O)N3CCOCC3)N(Cc3ccccc3OC)[C@@H]21 (mixture of isomers)	-1	-7	0
COCCCn1c(C)cc(C(=O)COC(=O)CCc2nc3ccccc3c(=O)[nH]2)c1C	1	-1	0
O=C(Nc1cccc(C(=O)O)c1)/C(=C\c1ccccc1)NC(=O)c1ccco1	27*	.	.
O=C(N/C(=C\c1ccco1)C(=O)N1CCCCC1)c1ccc([N+](=O)[O-])cc1	?	17*	.
CC(C)CN1C(=O)CN(S(C)(=O)=O)CC1(C)C(=O)NC(C)C (configuration not stated)	27*	-1	0
O=C(C[C@H]1C[C@@H]2c3cc(NS(=O)(=O)c4ccc(F)cc4)ccc3O[C@@H]2[C@@H](CO)O1)NCc1ccc(Oc2ccccc2)cc1	3	15*	-1
C[C@H]1CN([C@@H](C)CO)S(=O)(=O)c2ccc(C3=CCCC3)cc2O[C@@H]1CN(C)S(=O)(=O)c1ccc(F)cc1	69*	4	0
Cc1ccc(S(=O)(=O)N(C)C[C@@H]2OCCCC[C@H](C)Oc3ccc(NC(=O)Nc4ccc(C(F)(F)F)cc4)cc3C(=O)N([C@@H](C)CO)C[C@@H]2C)cc1	-11	-4	.
C[C@H](CO)N1C[C@H](C)[C@H](CN(C)Cc2ccc(C(=O)Nc3ccccc3N)cc2)Oc2c(NC(=O)c3ccncc3)cccc2C1=O	0	.	0
CCc1nc2c(OCc3cccc(Cl)c3)cccn2c1N(C)C(=O)c1ccco1	23*	.	0
CCCNC(=O)N(C)C[C@@H]1Oc2ncc(Br)cc2C(=O)N([C@@H](C)CO)C[C@H]1C	-4	-4	0

Bioassay records as filed in PubChem.
